Compound activity: PubChem BioAssay, Johns Hopkins Ion Channel Center
The list is not random: actives were taken first. Their share in the collection is about 3.7%.
KCNK9 block = KCNK9 potassium channel inhibitors, primary screen, HEK293 cells, thallium flux; Potassium channel subfamily K member 9 (Homo sapiens), Q9NPC2; FluxOR thallium flux fluorescence; active compounds read low; B-score at 10 µM; 1.2% of 310,000 active; AID 488922, 2010;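 active = ratio B-score over 3 SD below the library mean, with starting fluorescence within 5 SD of its mean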;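 also: negative B-score means less thallium flux so channel inhibition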
KCNK3 inh = human KCNK3 channel inhibitors, primary screen, CHO cells, FluxOR thallium flux, B-score; Potassium channel subfamily K member 3 (Homo sapiens), O14649; FluxOR fluorescence; active compounds read low; B-score at 10 µM; 0.84% of 340,000 active; AID 602410, 2012;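 active = B-score under library mean minus 4 SD, starting fluorescence ratio at most library mean plus 5 SD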;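 also: more negative B-score means stronger inhibition of thallium flux through KCNK3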
KCNQ1 pot = potentiators or activators of KCNQ1 channel, primary screen, cell-based, thallium flux, high-throughput. CHO-K1 KCNQ1, thallium flux FluxOR fluorescence; active compounds read high. B-score at 10 µM. 0.35% of 310,000 active. AID 2648, 2010. Potassium voltage-gated channel subfamily KQT member 1 (Homo sapiens), P51787;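 active = fluorescence ratio B-score, a plate-corrected score, at least three library SD, with initial intensity B-score within 5 SD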
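System: Stable KCNQ1 CHO-K1 line | Incubation: 90 min dye loading and 20 min compound exposure, both at room temperature | Measure: Ratio B score | Medium: Assay buffer for compound exposure, DMSO matched across wells | Compound dosing: Single-concentration screen | Probe or stimulus: K+/Tl+ depolarizing stimulus | Measured by: Kinetic FluxOR fluorescence, 10 s baseline plus 110 s post-stimulus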
Kir21 inh = inhibitors of mouse Kir2.1 inward-rectifier potassium channel; Inward rectifier potassium channel 2 (Mus musculus), P35561; HEK293-Kir2.1, FluxOR thallium flux fluorescence; active compounds read low; B-score at 10 µM; 0.85% of 310,000 active;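 active = fluorescence ratio B-score at or below minus 3 SD of library scores, with starting-brightness B-score within 2 SD, cut at about -4.2 in these data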;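 also: channel flux triggered by added potassium and thallium sulfate stimulus; B-score of peak minus minimum fluorescence over baseline after thallium stimulus; more negative B-score means stronger Kir2.1 block with less thallium influx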
Target sequence (P35561 whole entry, looked up): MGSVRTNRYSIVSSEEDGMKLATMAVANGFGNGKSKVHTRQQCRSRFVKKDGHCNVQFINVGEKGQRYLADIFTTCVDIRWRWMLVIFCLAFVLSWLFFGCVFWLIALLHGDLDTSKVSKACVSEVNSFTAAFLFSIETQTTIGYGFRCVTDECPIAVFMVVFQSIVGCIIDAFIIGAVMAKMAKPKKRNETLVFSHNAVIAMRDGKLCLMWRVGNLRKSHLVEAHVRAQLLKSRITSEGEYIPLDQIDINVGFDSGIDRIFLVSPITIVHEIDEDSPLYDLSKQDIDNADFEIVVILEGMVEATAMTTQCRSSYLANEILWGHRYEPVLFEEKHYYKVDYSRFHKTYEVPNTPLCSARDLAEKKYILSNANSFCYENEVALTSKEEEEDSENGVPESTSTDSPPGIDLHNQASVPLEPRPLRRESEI
hERG protect = hERG rescue from dofetilide block, primary screen, cell-based, CHO-hERG, FluxOR thallium flux, dofetilide IC70; Voltage-gated inwardly rectifying potassium channel KCNH2 (Homo sapiens), Q12809; 0.51% of 310,000 active; activation (rescue from dofetilide block), less the hit threshold, % at 10 µM; dofetilide IC70 present;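 active = activation above the mean of controls blocked by dofetilide plus 5 SD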;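 also: thallium influx through hERG after potassium depolarization seen as dye fluorescence rise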
KCNQ1 inh = inhibitors of human KCNQ1 channel, primary screen, cell-based, thallium flux, high-throughput; B-score at 10 µM; CHO-K1 KCNQ1, FluxOR thallium flux fluorescence; active compounds read high; AID 2642, 2010; 1.3% of 310,000 active; Potassium voltage-gated channel subfamily KQT member 1 (Homo sapiens), P51787;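 active = compounds whose thallium flux B-score, printed positive for inhibition, exceeds three library SD while starting fluorescence stays within three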;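 also: channel opened by potassium depolarization with thallium stimulus after 20 min compound exposure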
Numbers without * were called inactive.

What do the screens show for `COc1ccc(OC)c(NC(=O)CSc2nc3scc(C)c3c(=O)[nH]2)c1`?
KCNK9 block: inactive; KCNK3 inh: inactive; KCNQ1 pot: inactive; Kir21 inh: 2.1; hERG protect: -1; KCNQ1 inh: inactive

Results for Nc1nc(C2CCOCC2)cs1 ?
KCNK9 block: inactive; KCNK3 inh: inactive; KCNQ1 pot: inactive; Kir21 inh: -0.08; hERG protect: -10; KCNQ1 inh: inactive

How did CC(C)CSC1=NSC2=NC(=O)/C(=C\c3cccs3)C(=N)N12 do in these assays?
KCNK9 block: inactive; KCNK3 inh: inactive; KCNQ1 pot: 8*; Kir21 inh: 1.5; hERG protect: -1; KCNQ1 inh: inactive

What do the screens show for `CC(C)NC(=S)NC(c1ccccc1)(c1ccccc1)c1ccccc1`?
KCNK9 block: inactive; KCNK3 inh: inactive; KCNQ1 pot: inactive; Kir21 inh: 0.44; hERG protect: -4; KCNQ1 inh: 10*

What do the screens show for `O=C(COC(=O)Cc1c[nH]c2ccccc12)NC1CCCCC1`?
KCNK9 block: inactive; KCNK3 inh: inactive; KCNQ1 pot: inactive; Kir21 inh: -7*; hERG protect: -2; KCNQ1 inh: inactive

What do the screens show for `CC(=O)Nc1ccc(N=Cc2nc(-c3ccc(C)cc3)oc2O)cc1`?
KCNK9 block: -6.8*; KCNK3 inh: inactive; KCNQ1 pot: inactive; Kir21 inh: -0.19; hERG protect: -10; KCNQ1 inh: inactive

Results for Clc1ccc(OCCCN2CCc3ccccc3C2)c(Br)c1 ?
KCNK9 block: inactive; KCNK3 inh: inactive; KCNQ1 pot: inactive; Kir21 inh: -0.06; hERG protect: -18; KCNQ1 inh: inactive

How did CN1C(=O)NC(c2ccccc2[N+](=O)[O-])C2=C1CC(C)(C)CC2=O (centres undefined) do in these assays?
KCNK9 block: inactive; KCNK3 inh: inactive; KCNQ1 pot: inactive; Kir21 inh: 0.93; hERG protect: -6; KCNQ1 inh: inactive

What do the screens show for `O=C(O)CCCN1C(=O)/C(=C/c2cn(-c3ccccc3)nc2-c2cccs2)SC1=S`?
KCNK9 block: inactive; KCNK3 inh: inactive; KCNQ1 pot: inactive; Kir21 inh: -0.36; hERG protect: -26; KCNQ1 inh: inactive

Results for Fc1cccc2sc(Nc3nnc(-c4ccco4)o3)nc12 ?
KCNK9 block: inactive; KCNK3 inh: inactive; KCNQ1 pot: 21*; Kir21 inh: 0.26; hERG protect: 13*; KCNQ1 inh: inactive

What do the screens show for `CCC1(C(=O)O)NC(c2cc(OC)ccc2O)C2C(=O)N(Cc3ccccc3)C(=O)C21` (centres undefined)?
KCNK9 block: inactive; KCNK3 inh: inactive; KCNQ1 pot: inactive; Kir21 inh: -0.01; hERG protect: 5.5*; KCNQ1 inh: inactive

Results for Cc1cc(C(=O)OCC(=O)N(C)c2ccccc2)ccc1[N+](=O)[O-] ?
KCNK9 block: inactive; KCNK3 inh: inactive; KCNQ1 pot: inactive; Kir21 inh: 0.78; hERG protect: -7; KCNQ1 inh: inactive

Results for N#C/C(=C\c1cccnc1)C(=O)Nc1cccc2ccccc12 ?
KCNK9 block: inactive; KCNK3 inh: inactive; KCNQ1 pot: inactive; Kir21 inh: -4.5*; hERG protect: -5; KCNQ1 inh: inactive

What do the screens show for `CCOc1ccc(S(=O)(=O)Nc2cccc(C(=O)N(C)Cc3cccc(OC)c3OC)c2)cc1`?
KCNK9 block: inactive; KCNK3 inh: inactive; KCNQ1 pot: inactive; Kir21 inh: 2.6; hERG protect: -7; KCNQ1 inh: inactive

How did COc1cccc(C(=O)O/N=C(\N)CS(=O)(=O)c2ccccc2)c1 do in these assays?
KCNK9 block: inactive; KCNK3 inh: inactive; KCNQ1 pot: inactive; Kir21 inh: -0.13; hERG protect: -10; KCNQ1 inh: inactive
